Experiment: Safety and tolerability
Assay type: in vivo, Japanese patients
Conditions: for Stomatitis / Subdural hematoma / Syncope / Thrombocytopenia / Tumor-associated fever / Vomiting / Anemia / Bone pain / Constipation / Corneal erosion / Cough / Diarrhea / Disseminated intravascular coagulation / Dysesthesia / Dysgeusia / ECG prolonged QT interval / Elevated ALT / Elevated AST / Elevated blood creatine phosphokinase / Elevated blood lactate dehydrogenase / Elevated liver enzymes (ALT, AST, and alkaline phosphatase) / Epistaxis / Febrile neutropenia / Headache / Hematoma / Hypertension / Hypokalemia / Hypotension / Hypoxia / Increased amylase / Insomnia / Lung infection / Nausea / Pleural effusion / Pneumonia / Pyrexia / Rash / Renal impairment / Sepsis / Somnolence: N = 24
Method in brief: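 In this open-label study, once-daily oral dosing escalated 20–300 mg/d by Bayesian continual reassessment. DLTs were judged from Cycles 0 and 1, and MTD/RD came from the posterior mean DLT rate plus investigator assessment. Treatment-emergent AEs were graded by NCI-CTCAE v4.0 for seriousness, duration and relatedness. The safety analysis set comprised all patients given ≥1 dose.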

CCc1nc(C(N)=O)c(Nc2ccc(N3CCC(N4CCN(C)CC4)CC3)c(OC)c2)nc1NC1CCOCC1 [gilteritinib]
Stomatitis (Grade 1-2): 5 (20.8%) n (%)
Subdural hematoma (Grade 1-2): 1 (4.2%) n (%)
Syncope (Grade 1-2): 0 n (%)
Thrombocytopenia (Grade 1-2): 0 n (%)
Tumor-associated fever (Grade 1-2): 2 (8.3%) n (%)
Vomiting (Grade 1-2): 2 (8.3%) n (%)
Anemia (Grade 3): 2 (8.3%) n (%)
Bone pain (Grade 3): 1 (4.2%) n (%)
Constipation (Grade 3): 0 n (%)
Corneal erosion (Grade 3): 0 n (%)
Cough (Grade 3): 0 n (%)
Diarrhea (Grade 3): 1 (4.2%) n (%)
Disseminated intravascular coagulation (Grade 3): 3 (12.5%) n (%)
Dysesthesia (Grade 3): 0 n (%)
Dysgeusia (Grade 3): 0 n (%)
ECG prolonged QT interval (Grade 3): 1 (4.2%) n (%)
Elevated ALT (Grade 3): 0 n (%)
Elevated AST (Grade 3): 0 n (%)
Elevated blood creatine phosphokinase (Grade 3): 2 (8.3%) n (%)
Elevated blood lactate dehydrogenase (Grade 3): 1 (4.2%) n (%)
Elevated liver enzymes (ALT, AST, and alkaline phosphatase) (Grade 3): 0 n (%)
Epistaxis (Grade 3): 0 n (%)
Febrile neutropenia (Grade 3): 3 (12.5%) n (%)
Headache (Grade 3): 0 n (%)
Hematoma (Grade 3): 0 n (%)
Hypertension (Grade 3): 0 n (%)
Hypokalemia (Grade 3): 1 (4.2%) n (%)
Hypotension (Grade 3): 0 n (%)
Hypoxia (Grade 3): 0 n (%)
Increased amylase (Grade 3): 1 (4.2%) n (%)
Insomnia (Grade 3): 0 n (%)
Lung infection (Grade 3): 1 (4.2%) n (%)
Nausea (Grade 3): 0 n (%)
Pleural effusion (Grade 3): 0 n (%)
Pneumonia (Grade 3): 3 (12.5%) n (%)
Pyrexia (Grade 3): 0 n (%)
Rash (Grade 3): 0 n (%)
Renal impairment (Grade 3): 0 n (%)
Sepsis (Grade 3): 1 (4.2%) n (%)
Somnolence (Grade 3): 0 n (%)
Stomatitis (Grade 3): 0 n (%)
Subdural hematoma (Grade 3): 0 n (%)
Syncope (Grade 3): 2 (8.3%) n (%)
Thrombocytopenia (Grade 3): 2 (8.3%) n (%)
Tumor-associated fever (Grade 3): 0 n (%)
Vomiting (Grade 3): 0 n (%)
Anemia (Grade 4): 0 n (%)
Bone pain (Grade 4): 0 n (%)
Constipation (Grade 4): 0 n (%)
Corneal erosion (Grade 4): 0 n (%)
Cough (Grade 4): 0 n (%)
Diarrhea (Grade 4): 0 n (%)
Disseminated intravascular coagulation (Grade 4): 0 n (%)
Dysesthesia (Grade 4): 0 n (%)
Dysgeusia (Grade 4): 0 n (%)
ECG prolonged QT interval (Grade 4): 0 n (%)
Elevated ALT (Grade 4): 0 n (%)
Elevated AST (Grade 4): 0 n (%)
Elevated blood creatine phosphokinase (Grade 4): 1 (4.2%) n (%)
Elevated blood lactate dehydrogenase (Grade 4): 0 n (%)
Elevated liver enzymes (ALT, AST, and alkaline phosphatase) (Grade 4): 0 n (%)
Epistaxis (Grade 4): 0 n (%)
Febrile neutropenia (Grade 4): 0 n (%)
Headache (Grade 4): 0 n (%)
Hematoma (Grade 4): 0 n (%)
Hypertension (Grade 4): 0 n (%)
Hypokalemia (Grade 4): 0 n (%)
Hypotension (Grade 4): 0 n (%)
Hypoxia (Grade 4): 0 n (%)
Increased amylase (Grade 4): 0 n (%)
Insomnia (Grade 4): 0 n (%)
Lung infection (Grade 4): 0 n (%)
Nausea (Grade 4): 0 n (%)
Pleural effusion (Grade 4): 0 n (%)
Pneumonia (Grade 4): 0 n (%)
Pyrexia (Grade 4): 0 n (%)
Rash (Grade 4): 0 n (%)
Renal impairment (Grade 4): 0 n (%)
Sepsis (Grade 4): 0 n (%)
Somnolence (Grade 4): 0 n (%)
Stomatitis (Grade 4): 0 n (%)
Subdural hematoma (Grade 4): 0 n (%)
Syncope (Grade 4): 0 n (%)
Thrombocytopenia (Grade 4): 2 (8.3%) n (%)
Tumor-associated fever (Grade 4): 0 n (%)
Vomiting (Grade 4): 0 n (%)
Anemia (Grade 5): 0 n (%)
Bone pain (Grade 5): 0 n (%)
Constipation (Grade 5): 0 n (%)
Corneal erosion (Grade 5): 0 n (%)
Cough (Grade 5): 0 n (%)
Diarrhea (Grade 5): 0 n (%)
Disseminated intravascular coagulation (Grade 5): 0 n (%)
Dysesthesia (Grade 5): 0 n (%)
Dysgeusia (Grade 5): 0 n (%)
ECG prolonged QT interval (Grade 5): 0 n (%)
Elevated ALT (Grade 5): 0 n (%)
Elevated AST (Grade 5): 0 n (%)
Elevated blood creatine phosphokinase (Grade 5): 0 n (%)
Elevated blood lactate dehydrogenase (Grade 5): 0 n (%)
Elevated liver enzymes (ALT, AST, and alkaline phosphatase) (Grade 5): 0 n (%)
Epistaxis (Grade 5): 0 n (%)
Febrile neutropenia (Grade 5): 0 n (%)
Headache (Grade 5): 0 n (%)
Hematoma (Grade 5): 0 n (%)
Hypertension (Grade 5): 0 n (%)
Hypokalemia (Grade 5): 0 n (%)
Hypotension (Grade 5): 0 n (%)
Hypoxia (Grade 5): 0 n (%)
Increased amylase (Grade 5): 0 n (%)
Insomnia (Grade 5): 0 n (%)
Lung infection (Grade 5): 0 n (%)
Nausea (Grade 5): 0 n (%)
Pleural effusion (Grade 5): 0 n (%)
Pneumonia (Grade 5): 0 n (%)
Pyrexia (Grade 5): 0 n (%)
Rash (Grade 5): 0 n (%)
Renal impairment (Grade 5): 0 n (%)
Sepsis (Grade 5): 0 n (%)
Somnolence (Grade 5): 0 n (%)
Stomatitis (Grade 5): 0 n (%)
Subdural hematoma (Grade 5): 1 (4.2%) n (%)
Syncope (Grade 5): 0 n (%)
Thrombocytopenia (Grade 5): 0 n (%)
Tumor-associated fever (Grade 5): 0 n (%)
Vomiting (Grade 5): 0 n (%)
patients who experienced at least 1 AE (SAF, all doses): 24 patients
patients with AEs resulting in permanent discontinuation of gilteritinib (all doses, 6 of 24 patients): 25%
patients with serious AEs (all doses, 7 of 24 patients): 29.2%
patients with drug-related grade ≥3 AEs (all doses, 9 patients): 37.5%
Drug-related AE: pyrexia (all doses, n = 3/24): 12.5%
grade ≥3 AE: disseminated intravascular coagulation (all doses, n = 3/24): 12.5%
grade ≥3 AE: elevated blood creatine phosphokinase (all doses, n = 3/24): 12.5%
grade ≥3 AE: febrile neutropenia (all doses, n = 3/24): 12.5%
grade ≥3 AE: pneumonia (all doses, n = 3/24): 12.5%
Drug-related AE: diarrhea (all doses, n = 4/24): 16.7%
Drug-related AE: hypertension (all doses, n = 4/24): 16.7%
Drug-related AE: stomatitis (all doses, n = 4/24): 16.7%
Drug-related AE: thrombocytopenia (all doses, n = 4/24): 16.7%
grade ≥3 AE: thrombocytopenia (all doses, n = 4/24): 16.7%
Drug-related AE: renal impairment (all doses, n = 5/24): 20.8%
Drug-related AE: elevated blood lactate dehydrogenase (all doses, n = 6/24): 25%
Drug-related AE: elevated blood creatine phosphokinase (all doses, n = 7/24): 29.2%
Drug-related AE: elevated liver enzyme levels (all doses, n = 8/24): 33.3%
patients with grade ≥3 AEs (all doses, n = 16/24): 66.7%
patients with at least 1 treatment-related AE (all doses, n = 22/24): 91.7%
AE: febrile neutropenia (any grade, all doses, n = 5/24): 20.8%
AE: hypertension (any grade, all doses, n = 5/24): 20.8%
AE: renal impairment (any grade, all doses, n = 5/24): 20.8%
AE: stomatitis (any grade, all doses, n = 5/24): 20.8%
AE: diarrhea (any grade, all doses, n = 7/24): 29.2%
AE: pyrexia (any grade, all doses, n = 7/24): 29.2%
AE: elevated blood lactate dehydrogenase (any grade, all doses, n = 8/24): 33.3%
AE: elevated blood creatine phosphokinase (any grade, all doses, n = 9/24): 37.5%
AE: elevated liver enzymes (ALT, AST, alkaline phosphatase) (any grade, all doses, n = 9/24): 37.5%
drug-related AE leading to treatment discontinuation: pneumonia (n = 2/24): 8.3%
drug-related grade ≥3 AE: pneumonia (n = 2, 40 and 300 mg/d): 8.3%
drug-related grade ≥3 AE: anemia (n = 2, 200 and 300 mg/d): 8.3%
drug-related grade ≥3 AE: febrile neutropenia (n = 2, 200 and 300 mg/d): 8.3%
drug-related grade ≥3 AE: increased blood creatine phosphokinase (n = 3, 200 and 300 mg/d): 12.5%
drug-related grade ≥3 AE: thrombocytopenia (n = 4, 200 and 300 mg/d): 16.7%
patients who experienced DLTs during Cycle 0 and Cycle 1 (of the 24 patients in the SAF): 3 patients
maximum tolerated dose (MTD) (once-daily oral, Bayesian CRM and investigator opinion): 200 mg/day
recommended dose (RD) (once-daily oral, for subsequent studies): 120 mg/day

From PMC6172068 (Cancer Science, 2018)
